# Calls of active or inactive are those of the source. The calls are words filed in the database; no cut-off is given here.
# Columns and labels:
# Nucleic Acid [1] = assay: Binding affinity to DNA minor-groove 5'-ACGCGT-3' sequence at 9:500 of DNA/compound ratio by CD spectral analysis; type: nucleic-acid assay
# Nucleic Acid [2] = assay: Binding affinity to 5'-ACACTT-3' DNA at 9:500 of DNA/compound ratio by CD spectral analysis; type: nucleic-acid assay
# Nucleic Acid [3] = assay: Binding affinity to 5'-ACGCGT-3' DNA at 9:500 of DNA/compound ratio by CD spectral analysis; type: nucleic-acid assay
# Nucleic Acid [4] = assay: Binding affinity to 5'-ACGCGT-3' DNA assessed as change in melting temperature at 1:3 of DNA/compound ratio by spectrophotometry; type: nucleic-acid assay
# Procedure, shortened: (§1)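 UV thermal melt (Cary spectrophotometer) of each duplex, 1 µM DNA with 3 µM polyamide, in 10 mM phosphate buffer with 12.5 mM NaCl, 1 mM EDTA, pH 6.2. ΔTM is the melting temperature of the DNA–polyamide complex minus that of duplex DNA alone.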
# Nucleic Acid [5] = assay: Binding affinity to 5'-AAATTT-3' DNA at 9:500 of DNA/compound ratio by CD spectral analysis; type: nucleic-acid assay
# Nucleic Acid [6] = assay: Binding affinity to 5'-AAATTT-3' DNA assessed as change in melting temperature at 1:3 of DNA/compound ratio by spectrophotometry; type: nucleic-acid assay; procedure, shortened: as §1
# Nucleic Acid [7] = assay: Binding affinity to 5'-AAGCTA-3' DNA assessed as macroscopic binding constant K1 by surface plasmon resonance-biosensor method; type: nucleic-acid assay
# Procedure, shortened: (§2)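 SPR biosensor at 25 °C. 5'-biotinylated DNA hairpins, about 400 RU, were captured on streptavidin chips, with one blank flow cell as reference. Running buffer was 0.01 M cacodylic acid pH 6.25, 0.1 M NaCl, 1 mM EDTA, 0.005% P20. Known polyamide concentrations were injected and fitted to one- or two-site models to give K1 and K2.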
# Nucleic Acid [8] = assay: Binding affinity to 5'-ACGCGT-3' DNA assessed as macroscopic binding constant K2 by surface plasmon resonance-biosensor method; type: nucleic-acid assay; procedure, shortened: as §2
# Nucleic Acid [9] = assay: Binding affinity to 5'-ACGCGT-3' DNA at 30:80 of DNA/compound ratio by isothermal titration calorimetry; type: nucleic-acid assay
# Procedure, shortened: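 ITC by the model-free method at 25 °C in 0.01 M cacodylic acid. Polyamide at 80 µM was injected into 30 µM DNA in 30 × 10 µL injections, every 300 s after a 300 s delay, up to a mole ratio of about 0.6:1. Integrated heats were corrected for nonspecific heats including dilution, and normalized ΔH was fitted linearly against mole ratio.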
# Nucleic Acid [10] = assay: Binding affinity to 5'-AAGCTA-3' DNA assessed as macroscopic binding constant K2 by surface plasmon resonance-biosensor method; type: nucleic-acid assay; procedure, shortened: as §2
# Nucleic Acid [11] = assay: Binding affinity to 5'-AAATTT-3' DNA by surface plasmon resonance-biosensor method; type: nucleic-acid assay; procedure, shortened: as §2
# Nucleic Acid [12] = assay: Binding affinity to 5'-ACGCGT-3' DNA by surface plasmon resonance-biosensor method; type: nucleic-acid assay; procedure, shortened: as §2
# Nucleic Acid [13] = assay: Binding affinity to 5'-ACACTT-3' DNA assessed as change in melting temperature at 1:3 of DNA/compound ratio by spectrophotometry; type: nucleic-acid assay; procedure, shortened: as §1
# Nucleic Acid [14] = assay: Binding affinity to 5'-ACGCGT-3' sequence in 125 bp 5'-[32P]-radiolabeled DNA at 0.5 uM after 30 mins by DNase1 footprinting analysis; type: nucleic-acid assay
# Procedure, shortened: (§3)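 A 125 bp radiolabeled PCR fragment was incubated 30 min at room temperature with polyamide in 10 mM Tris, 10 mM NaCl, pH 7. DNase I (0.02 U, with Mg2+/Mn2+, pH 8.0) then cleaved for 3 min, stopped by freezing on dry ice. Products were resolved on a denaturing 10% polyacrylamide urea gel and read by autoradiography.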
# Nucleic Acid [15] = assay: Binding affinity to 5'-ACGCGT-3' DNA assessed as macroscopic binding constant K1 by surface plasmon resonance-biosensor method; type: nucleic-acid assay; procedure, shortened: as §2
# Nucleic Acid [16] = assay: Binding affinity to 5'-AAGCTA-3' DNA by surface plasmon resonance-biosensor method; type: nucleic-acid assay; procedure, shortened: as §2
# Nucleic Acid [17] = assay: Binding affinity to 5'-AGCGCT-3' sequence in 125 bp 5'-[32P]-radiolabeled DNA at 100 uM after 30 mins by DNase1 footprinting analysis; type: nucleic-acid assay; procedure, shortened: as §3
# Nucleic Acid [18] = assay: Binding affinity to 5'-ACACGT-3' sequence in 125 bp 5'-[32P]-radiolabeled DNA at 100 uM after 30 mins by DNase1 footprinting analysis; type: nucleic-acid assay; procedure, shortened: as §3
# Nucleic Acid [19] = assay: Binding affinity to 5'-ACCGGT-3' sequence in 125 bp 5'-[32P]-radiolabeled DNA at 100 uM after 30 mins by DNase1 footprinting analysis; type: nucleic-acid assay; procedure, shortened: as §3
# Nucleic Acid [20] = assay: Binding affinity to 5'-ACGCGT-3' sequence in 125 bp 5'-[32P]-radiolabeled DNA at 20 uM after 30 mins by DNase1 footprinting analysis; type: nucleic-acid assay; procedure, shortened: as §3
# [21] = Solubility of the compound in water; type: physicochemical; details: buffer
# Nucleic Acid [22] = assay: Binding affinity to 5'-ACGCGT-3' sequence in 125 bp 5'-[32P]-radiolabeled DNA at 0.05 uM after 30 mins by DNase1 footprinting analysis; type: nucleic-acid assay; procedure, shortened: as §3
# Nucleic Acid [23] = assay: Binding affinity to DNA minor-groove 5'-ACGCGT-3' sequence; type: nucleic-acid assay
# Nucleic Acid [24] = assay: Binding affinity to 5'-AAATTT-3' DNA; type: nucleic-acid assay
# Nucleic Acid [25] = assay: Binding affinity to DNA minor-groove 5'-ACCGGT-3' sequence; type: nucleic-acid assay
# Nucleic Acid [26] = assay: Binding affinity to 5'-AAATTT-3' DNA assessed as macroscopic binding constant K1 by surface plasmon resonance-biosensor method; type: nucleic-acid assay; procedure, shortened: as §2
Activity (Nucleic Acid [1]),Activity (Nucleic Acid [3]),ΔTm (Nucleic Acid [4]) [°C],ΔTm (Nucleic Acid [6]) [°C],K (Nucleic Acid [7]) [×10⁵ /M],K (Nucleic Acid [8]) [×10⁸ /M],Activity (Nucleic Acid [9]),K (Nucleic Acid [10]),Activity (Nucleic Acid [11]),Kb (Nucleic Acid [12]),ΔTm (Nucleic Acid [13]) [°C],Activity (Nucleic Acid [14]),K (Nucleic Acid [15]),Kb (Nucleic Acid [16]),Structure (SMILES),other results
Active,Active,> 25,7.6,2.9,2.7,Active,1.2 ×10⁷ /M,inactive,1.5 ×10⁷ /M,0,Active,8.7 ×10⁵ /M,2.1 ×10⁶ /M,CN(C)CCNC(=O)c1nc(NC(=O)c2cc(NC(=O)c3nc(NC(=O)c4ccccc4)cn3C)cn2CCCN)cn1C,Activity (Nucleic Acid [2]): Active; Activity (Nucleic Acid [5]): Active
Active,Active,9,0,2.3,3.7,Active,2.8 ×10⁵ /M,inactive,4.8 ×10⁶ /M,0,–,6.1 ×10⁴ /M,2.5 ×10⁵ /M,CN(C)CCNC(=O)c1nc(NC(=O)c2cc(NC(=O)c3nc(NC(=O)c4ccccc4)cn3C)cn2C)cn1C,Activity (Nucleic Acid [17]): inactive; Activity (Nucleic Acid [18]): inactive; Activity (Nucleic Acid [19]): inactive; Activity (Nucleic Acid [20]): Active
–,–,–,–,–,–,–,–,–,–,–,–,–,–,CN(C)CCNC(=O)c1nc(NC(=O)c2cc(NC(=O)c3nc(NC=O)cn3C)cn2CCCN)cn1C.Cl,solubility [21]: soluble
–,–,9,1,–,–,–,–,–,–,–,Active,1.9 ×10⁸ /M,–,CN(C)CCNC(=O)c1nc(NC(=O)c2cc(NC(=O)c3nc(NC=O)cn3C)cn2C)cn1C,Activity (Nucleic Acid [22]): Active; K (Nucleic Acid [23]): 1.9 ×10⁸ /M; K (Nucleic Acid [24]): 5.3 ×10⁴ /M; K (Nucleic Acid [25]): 2.2 ×10⁵ /M; K (Nucleic Acid [26]): 5.3 ×10⁴ /M
